Only some compounds are listed: those with a hit (about 2.2% of all), similar ones and a draw of the others.
IMP-1 inh-1: blocks Pseudomonas aeruginosa IMP-1 metallo-beta-lactamase | purified IMP-1, nitrocefin hydrolysis, epi-absorbance fluorescence | inhibition, % at 5.6 µM | 290,000 tested, 0.45% active | AID 1556;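 active = inhibition above the mean plus 3 SD of all compounds in the same screening run, cut at about 4.5% in these data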;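 also: 0% = IMP-1 with DMSO and 100% = DMSO wells lacking enzyme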
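System: purified IMP-1 / Input: IMP-1 dispensed at 0.2 nM / Medium: 50 mM HEPES pH 7.1, 50 µM ZnSO4, 0.05% Brij 35 / Timing: 15 min enzyme–compound preincubation, then 25 min nitrocefin reaction, 25 °C / Technique: plate fluorescence quenching by hydrolysis product, ex 480/em 530 nm / Repeats: singlicate testing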
Yeast superoxide: lowers age-related superoxide in aged yeast cells; S. cerevisiae aged cells, superoxide DHE fluorescence; active compounds read low; superoxide response (% of plate mean), % at 10 µM; 330,000 tested, 0.18% active;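 active = superoxide response under a set limit, about three screen SD below normal, cut at about 65% in these data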;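 also: yeast aged for seven days with compound at 30 °C before DHE staining; 100% = average MFI of all compound-treated wells on the plate with controls excluded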
PvdQ acylase: blocks Pseudomonas aeruginosa PvdQ acylase activity. AID 488965. inhibition, % at 10 µM. 340,000 tested, 0.063% active. purified PvdQ acylase, fluorescence plate reader; in the data active = inhibition above about 30%, passing the limit was not always enough;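 also: 0% = vehicle neutral wells and 100% = reference inhibitor wells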
PHOSPHO1 inh: blocks human PHOSPHO1 phosphatase activity. inhibition, % at 13.3 µM. recombinant PHOSPHO1, absorbance phosphatase assay. Q8TCT1. 290,000 tested, 1.1% active. AID 1565; in the data active = inhibition above about 60%
Target sequence (Q8TCT1 whole entry, looked up): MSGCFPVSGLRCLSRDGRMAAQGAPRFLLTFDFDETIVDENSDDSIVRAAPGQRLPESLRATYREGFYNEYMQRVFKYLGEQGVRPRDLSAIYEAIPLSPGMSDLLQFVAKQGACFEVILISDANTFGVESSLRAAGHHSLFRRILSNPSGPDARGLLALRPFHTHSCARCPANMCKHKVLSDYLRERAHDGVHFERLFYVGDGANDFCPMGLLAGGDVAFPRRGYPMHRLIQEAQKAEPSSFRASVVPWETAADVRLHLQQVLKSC
VIM-2 inh: inhibitors of Pseudomonas aeruginosa VIM-2 metallo-beta-lactamase | purified VIM-2, nitrocefin hydrolysis, epi-absorbance fluorescence | inhibition, % at 5.6 µM | 290,000 tested, 0.89% active | AID 1527;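 active = inhibition above the mean of all tested compounds plus 3 SD, cutoff set per screening run, cut at about 7.5% in these data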;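 also: red hydrolysis product quenches plate fluorescence so inhibitors raise well fluorescence; 0% = enzyme with DMSO and 100% = DMSO without enzyme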
IMP-1 inh-2: blocks IMP-1 metallo-beta-lactamase in VIM-2 selectivity screen | 1,300 tested, under 10 active | inhibition, % at 5.6 µM | purified IMP-1, nitrocefin hydrolysis, epi-absorbance fluorescence | shares compounds with VIM-2 inh | AID 1856; call rule not given here;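 also: 0% = enzyme with vehicle and 100% = vehicle without enzyme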
VIM-2 FRET inh: VIM-2 FRET inhibition, artifact counter-screen. purified VIM-2, CCF2 FRET substrate hydrolysis. shares compounds with VIM-2 inh. inhibition, % at 5.6 µM. 1,300 tested, 23% active;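 active = inhibition above the mean of all tested compounds plus 3 SD, cut at about 19% in these data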;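 also: 0% = VIM-2 plus DMSO and 100% = no enzyme wells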
TEM-1 counter: blocks E. coli TEM-1 beta-lactamase in VIM-2 selectivity screen. inhibition, % at 5.6 µM. shares compounds with VIM-2 inh. Purified TEM-1, nitrocefin hydrolysis, epi-absorbance fluorescence. 1,300 tested, 3% active;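 active = inhibition above that campaign's mean inhibition plus 3 SD, cut at about 0.46% in these data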;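 also: 0% = TEM-1 with DMSO and 100% = TEM-1 with 100 µM potassium clavulanate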
Target sequence (P62593 whole entry, looked up): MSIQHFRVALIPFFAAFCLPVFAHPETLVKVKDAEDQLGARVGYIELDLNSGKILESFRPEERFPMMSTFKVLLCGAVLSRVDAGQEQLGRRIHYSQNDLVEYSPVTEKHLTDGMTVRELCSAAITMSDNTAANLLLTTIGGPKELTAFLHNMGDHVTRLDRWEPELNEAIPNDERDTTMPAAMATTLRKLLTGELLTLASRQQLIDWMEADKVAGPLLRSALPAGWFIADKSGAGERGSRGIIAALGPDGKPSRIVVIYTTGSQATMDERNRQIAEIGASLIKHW
VIM-2 confirm 2: confirmation of P. aeruginosa VIM-2 metallo-beta-lactamase inhibitors; shares compounds with VIM-2 inh; purified VIM-2, nitrocefin hydrolysis, epi-absorbance; inhibition, % at 5.6 µM; 1,300 tested, 96% active;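 active = inhibition of the VIM-2 beta-lactamase enzyme above about 11% from the earlier first-round screen, limit read from the data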;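 also: 0% = VIM-2 with DMSO and 100% = buffer wells without enzyme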
* marks the source's active call; other numbers are inactive results; · = no result given.

SMILES | IMP-1 inh-1 | Yeast superoxide | PvdQ acylase | PHOSPHO1 inh | VIM-2 inh | IMP-1 inh-2 | VIM-2 FRET inh | TEM-1 counter | VIM-2 confirm 2
COc1ccc2c(C)cc3n[nH]c(=S)n3c2c1 | -2 | 108 | -9 | 67* | 13* | -3 | 21* | -7 | 19*
Cc1c(OC(C)C(=O)NCCCN2CCOCC2)ccc2c3c(c(=O)oc12)CCC3 (configuration not stated) | -2 | 102 | -1 | 41 | 24* | -3 | -1 | -10 | 33*
O=C(Cc1ccc(Br)cc1)NC1CCSC1=O (configuration not stated) | 1 | 94 | -4 | -12 | 0 | · | · | · | ·
Cc1nn2c(-c3ccc(F)cc3)ccnc2c1Cl | -2 | 100 | -5 | 34 | 59* | -3 | -4 | -5 | 70*
CN1CCc2c(sc(NC(=O)c3cc(Cl)sc3Cl)c2C(N)=O)C1 | 1 | 98 | · | 25 | 14* | -1 | 6 | -4 | 21*
COc1ccc(S(=O)(=O)N2CCCCCC2)cc1C(=O)Nc1ccc(C(=O)N(C)C)cc1 | · | · | 3 | · | · | · | · | · | ·
COc1cc(C(=O)Nc2ccc(Nc3ccccc3)cc2)cc(OC)c1OC | -2 | 102 | -12 | -6 | 0 | · | · | · | ·
COc1ccc(-c2nc(C#N)c(NCCCn3ccnc3)o2)cc1OC | 0 | 108 | -10 | 8 | 17* | -2 | -15 | -5 | 43*
CC(=C/c1ccccc1)/C=N/n1c(-c2ccncc2)n[nH]c1=S | 1 | 112 | -2 | 56 | 16* | -4 | 48* | -9 | 28*
CCOc1ccc(S(=O)(=O)N2CCCCC2)cc1NC(=O)CN1C(=O)NC(C)(c2ccc(C)cc2)C1=O (configuration not stated) | · | 97 | -3 | · | · | · | · | · | ·
COc1cc2c(cc1OC)C(C)N(C(=O)c1nccnc1C(=O)O)CC2 (configuration not stated) | -2 | 114 | -3 | 16 | 20* | -3 | 43* | -6 | 33*
COc1ccccc1-n1cnnc1SCC(=O)N1CCN(C(=O)c2ccco2)CC1 | -2 | 127 | -16 | 17 | -1 | · | · | · | ·
Cc1cccn2c(=O)c3cc(C(=O)NCCCOC(C)C)sc3nc12 | -5 | 109 | 1 | 42 | 18* | -1 | -2 | 0 | 26*
Cc1ccc(F)cc1NC(=O)COC(=O)C1CCN(c2ccc(C(F)(F)F)cn2)CC1 | · | 100 | -13 | · | · | · | · | · | ·
O=C(NC1CCN(Cc2ccc(Cl)cc2Cl)CC1)c1ccccc1 | -2 | 100 | -18 | 2 | -2 | · | · | · | ·
COc1ccc2c(c1)c1ncn(CCN3CCNCC3)c(=O)c1n2C | -1 | 103 | -5 | 17 | 14* | -1 | 0 | -8 | 31*
Cn1nc(-c2ccc(OCC(=O)Nc3cccnc3)cc2)c2ccccc2c1=O | -3 | 82 | -6 | 3 | 20* | -4 | 2 | -7 | 31*
COCCCNc1c2c3c(cccc3[nH]c1=O)C(=O)c1ccccc1-2 | -3 | 97 | 5 | 4 | 34* | 73* | 4 | 137* | 87*
COc1ccc(C(=O)CN2Cc3ccccc3C2=N)cc1 | -3 | 95 | -2 | 32 | -2 | · | · | · | ·
O=C(O)/C=C/c1ccc(S(=O)(=O)N2CCN(CCN3C(=O)C4C5C=CC(C5)C4C3=O)CC2)cc1 (configuration not stated) | -2 | 103 | -15 | 33 | -2 | · | · | · | ·
CN1CCN(C(=O)C2CCC(=O)N(Cc3cccc(C(F)(F)F)c3)C2)CC1 (configuration not stated) | -2 | 114 | -11 | 45 | 0 | · | · | · | ·
COc1cc(C(=O)NC(=S)Nc2ccc(N3CCCC3)cc2)cc(OC)c1OC | -3 | 108 | -12 | -16 | -2 | · | · | · | ·
Cc1ccc(Cn2nnc(C(=O)Nc3cc(C)ccc3C)c2N)cc1 | 0 | 114 | -11 | 34 | -2 | · | · | · | ·
CCC1CCCCN1C(=O)c1cc2c(=O)n3cccc(C)c3nc2s1 (configuration not stated) | -1 | 102 | -9 | -32 | 15* | -3 | -2 | -6 | 21*
Oc1ccc(Oc2ccc3c(C(F)(F)F)cc(C(F)(F)F)nc3n2)cc1 | -1 | 108 | -15 | -17 | 13* | -3 | -1 | -6 | 28*
SMILES | IMP-1 inh-1 | Yeast superoxide | PvdQ acylase | PHOSPHO1 inh | VIM-2 inh | IMP-1 inh-2 | VIM-2 FRET inh | TEM-1 counter | VIM-2 confirm 2
Cc1cccn2c(=O)c3cc(C(=O)NC4CCCC4)sc3nc12 | 0 | 135 | 4 | 28 | 17* | -2 | -5 | -2 | 15*
CC1=C(C(=O)Nc2ccccc2)C(c2sccc2C)n2nnnc2N1 (configuration not stated) | -3 | · | · | 15 | -2 | · | · | · | ·
CCCCN(C(=O)c1ccncc1)c1c(N)n(CCC)c(=O)[nH]c1=O | · | 118 | 7 | · | · | · | · | · | ·
O=C(CSc1nnc(-c2ccco2)o1)NC(=O)C1COc2ccccc2O1 (configuration not stated) | 0 | 109 | 0 | 19 | 0 | · | · | · | ·
COCCCNC(=O)/C(C#N)=c1\s/c(=C\c2ccccc2OC(F)F)c(=O)n1CCCOC | -2 | 103 | -5 | 4 | -2 | · | · | · | ·
CSC1=NSC2=NC(=O)/C(=C\c3coc4ccccc4c3=O)C(=N)N12 | -1 | 129 | 7 | -7 | -2 | · | · | · | ·
COc1ccc(CNC(=O)C2CCN(S(=O)(=O)c3cccc(C(F)(F)F)c3)CC2)cc1 | · | · | 9 | · | · | · | · | · | ·
N#Cc1c2c(c(NCCCN3CCOCC3)n3c1nc1ccccc13)CCC2 | -1 | 104 | 2 | 21 | 14* | -2 | -6 | -9 | 38*
CCc1c(C)nc2ncnn2c1NCCc1ccc(OC)c(OC)c1 | -1 | 93 | -7 | 8 | 34* | -2 | -2 | -4 | 55*
CCn1c(SCC(=O)N2CCN(c3ccc(Cl)cc3)CC2)nc2ccccc2c1=O | 4 | 95 | -12 | 66* | -3 | · | · | · | ·
CCN1C[C@@H]2[C@@H]3C(=O)N(C)C(=O)[C@@H]3[C@](C)(C1=O)N2C(=O)c1ccc(C(F)(F)F)cc1 | · | · | -8 | · | · | · | · | · | ·
Cc1ccc(C(C#N)c2ccc3c(C(F)(F)F)cc(C(F)(F)F)nc3n2)cc1 (configuration not stated) | -1 | 124 | -11 | 4 | 0 | · | · | · | ·
CN1CCN(c2nc(-c3ccccc3O)nc3ccccc23)CC1 | -2 | 96 | 1 | 34 | 14* | -2 | 0 | -7 | 18*
CCCN1CCN(CC(O)COC(c2ccc(OC)cc2)c2ccc(OC)cc2)CC1 (configuration not stated) | -3 | 97 | -1 | 18 | -2 | · | · | · | ·
COc1cccc2sc3cc(C#CC4(O)CCCCC4)ccc3c(=O)c12 | · | 107 | -17 | · | · | · | · | · | ·
COc1cccc(Nc2nc(-c3cccnc3)cs2)c1 | -1 | 102 | -14 | · | 0 | · | · | · | ·
CCCCCCn1c(-c2cccs2)n[nH]c1=S | -3 | 113 | -12 | 28 | 72* | -5 | 83* | -11 | 76*
CCC(C(=O)NCCCN1CCN(C)CC1)n1nc(C)c2sc3ccccc3c2c1=O (configuration not stated) | -3 | 72 | -7 | 22 | 0 | · | · | · | ·
Cn1c(=O)n(C)c2cc(/C=N/N=C3/NC(=O)C(CC(=O)O)S3)ccc21 (configuration not stated) | -4 | 104 | -1 | 24 | 22* | -1 | 7 | -4 | 37*
